Assay outcomes (PubChem BioAssay)
NF-kB expr up: compounds increasing NF-kB expression in human neuronal cells; NF-kB reporter expression; active compounds read high; fold change at 12.5 µM; actives 1.6% (n = 190,000); in the data active = fold change above about 3.3
STAT3 blocker: inhibitors of IL-6 induced STAT3 signaling; U3A cells, IL-6 STAT3-luciferase reporter, luminescence; host cell line lacks STAT1; inhibition, % at 5.5 µM; actives 0.89% (n = 190,000);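 active = inhibition above the mean inhibition across all screened compounds plus 3 SD, cut at about 44% in these data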
STAT1 activator: activators of IFN-gamma induced STAT1 signaling; NIH 3T3 STAT1-luciferase reporter, luminescence; 100% = IFN-gamma alone, no compound; activation (% of control), % at 5.5 µM; actives 2.6% (n = 200,000); AID 932;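 active = activation above the screen-wide mean activation plus 3 SD, cut at about 130% in these data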
STAT1 blocker: inhibitors of IFN-gamma induced STAT1 signaling; inhibition, % at 5.5 µM; NIH 3T3 STAT1-luciferase reporter, luminescence; actives 0.35% (n = 200,000); AID 920;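 active = inhibition above a set limit, the mean inhibition across all tested compounds plus 3 SD, cut at about 34% in these data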
APP 5'UTR act: APP 5'UTR luciferase reporter activation; SH-SY5Y APP 5'UTR luciferase reporter, luminescence; zero percent = DMSO vehicle wells; activation, % at 2 µM; actives 1% (n = 190,000);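 active = activation above a set limit, based on mean plus 3 SD of controls, cut at about 140% in these data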
STAT3 act: activators of IL-6 induced STAT3 signaling. actives 0.91% (n = 190,000). U3A cells, IL-6 STAT3-luciferase reporter, luminescence; 100% = signal with IL-6 EC80 alone. activation (% of control), % at 5.6 µM;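 active = activation above the screen-wide mean of compound activation plus 3 SD, cut at about 130% in these data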
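Detection: reporter luminescence signal / Assay system: STAT1-lacking human U3A cells, STAT3 luciferase reporter / Incubation: compound pre-incubation 1 h before IL-6, then 6 h stimulation at 37 °C / Control set: IL-6-only high control / Read-out: % activation relative to IL-6 control / Probe or stimulus: Interleukin-6, 33 ng/mL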
STAT1 activ conf: STAT1 activation, confirmation assay; shares compounds with STAT1 activator; NIH 3T3 STAT1-luciferase reporter, IFN-gamma potentiation, luminescence; 100% = IFN-gamma EC80 alone, no compound; activation (% of control), % at 5.7 µM; actives 97% (n = 1,200); AID 1262;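 active = activation above a set limit carried over from the earlier primary STAT1 screen, cut at about 140% in these data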
NFkB act: NF-kappaB activation in STAT1 activator counter-screen | shares compounds with STAT1 activator | HEK293T NF-kB luciferase reporter, TNF-alpha stimulated, luminescence; 100% = TNF-alpha with vehicle only | activation (% of control), % at 5.7 µM | actives 43% (n = 1,200);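 active = activation above the mean of solvent-only control wells plus 3 SD, set per campaign, cut at about 130% in these data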;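 note: TNF-alpha given at a submaximal dose yielding about 80% of full reporter signal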
STAT3 act STAT1c: counter-screen for STAT1 activators: human STAT3 activation. shares compounds with STAT1 activator. U3A cells STAT3-luciferase reporter, IL-6, luminescence; cells lack STAT1; 100 = IL-6 alone, no compound effect. activation (% of control), % at 5.7 µM. actives 46% (n = 1,200). AID 1316;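 active = activation above the solvent-only control well mean plus 3 SD, set per plate batch, cut at about 110% in these data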;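 note: higher means more STAT3 reporter activation so hits are non-selective activators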
Large screens that a line does not name were inactive (follow-up assays come after a bar, where shown). Compounds with a hit are over-represented: about 4.9% of the library has one in this group of screens.

COC(=O)c1ccc(N=NNc2cccc(Br)c2)cc1	NF-kB expr up 3.3, STAT1 activator 152 | STAT1 activ conf 224 | NFkB act 134 | STAT3 act STAT1c 129
COC(=O)CC(NC(=O)c1cccs1)c1ccc(OC)c(OC)c1 (stereo not drawn)	none
COC(=O)c1cc(OC)c(OC)cc1NC(=O)CSc1ccccc1	none
Nc1nc(-c2ccccc2)c(N=Nc2cccnc2)s1	none
COc1cccc(C(=O)Nc2ccc(C3CC3(Cl)Cl)cc2)c1 (stereo not drawn)	NF-kB expr up 5.7, STAT1 activator 152 | STAT1 activ conf 193 | NFkB act 143 | STAT3 act STAT1c inactive
CN(CCC(=O)Nc1ccc(Br)cc1)Cc1ccccc1	none
COc1ccc2cc(C#N)c(SCC(=O)N3CCCC3)nc2c1	none
Cc1sc2nc3c4ccccc4c(NCc4ccco4)nn3c(=O)c2c1C	NF-kB expr up 3.8, STAT1 activator 157, APP 5'UTR act 136 | STAT1 activ conf 208 | NFkB act 155 | STAT3 act STAT1c 114
COc1ccc(C2=C(CC(=O)O)C(=O)CC2)cc1	none
N/C(=N\OC(=O)COc1ccc(Br)cc1Cl)c1ccncc1	NF-kB expr up 4.4, STAT1 activator 178, APP 5'UTR act 140 | STAT1 activ conf 193 | NFkB act 144 | STAT3 act STAT1c 118
COc1ccc(-c2nc(-c3ccc(Br)cc3)no2)c(OC)c1	NF-kB expr up 6, STAT1 activator 155 | STAT1 activ conf 233 | NFkB act inactive | STAT3 act STAT1c 112
COc1cccc(/C=C/C(=C2\C(=O)N(c3ccccc3)N=C2C)c2ccc(Br)cc2)c1OC	none (no result: NF-kB expr up)
CCSc1ccccc1C(=O)Nc1ccc(S(=O)(=O)NC(C)=O)cc1	none
CCCNC(=O)c1noc2c1CCc1ccccc1-2	none
O=C(Nc1cccc(O)c1)c1cnn2cccnc12	none (no result: APP 5'UTR act)
Nc1cccn2c(-c3ccc(Cl)c(Cl)c3)cnc12	NF-kB expr up 12, STAT1 activator 151, APP 5'UTR act 211 | STAT1 activ conf inactive | NFkB act inactive | STAT3 act STAT1c 159
COC(=O)Cn1ncc(N2C3CC(CC(C)(C)C3)C2C)c(Cl)c1=O (stereo not drawn)	none
COc1ccc2oc(-c3ccco3)cc(=O)c2c1	STAT1 activator 160 | STAT1 activ conf 183 | NFkB act inactive | STAT3 act STAT1c inactive
O=C1CSCN1c1ccc(Cl)cc1	none
Oc1[nH]c2ccccc2c1C=Nc1ccc2c(c1)OCCO2	NF-kB expr up 4.4, STAT1 activator 187, APP 5'UTR act 183 | STAT1 activ conf 346 | NFkB act 137 | STAT3 act STAT1c inactive
Cc1ccc(C(=O)Nc2nc3c(s2)CCCC3)o1	NF-kB expr up 7.3, STAT1 activator 155, APP 5'UTR act 166 | STAT1 activ conf 209 | NFkB act inactive | STAT3 act STAT1c inactive
O=C(C1=C[C@H](c2csc3ccccc23)C[C@H](OCc2ccc(CO)cc2)O1)N1CCN(Cc2ccc3c(c2)OCO3)CC1	none (no result: STAT3 blocker, STAT3 act)
CC1=CN2C(=N)/C(=C/c3ccco3)C(=O)N=C2S1	NF-kB expr up 7.7, STAT1 activator 206, APP 5'UTR act 136 | STAT1 activ conf 310 | NFkB act 167 | STAT3 act STAT1c 120
COc1ccc(-c2csc(-c3ccccc3)n2)c(OC)c1	NF-kB expr up 12, STAT1 activator 153, APP 5'UTR act 195 | STAT1 activ conf 227 | NFkB act 144 | STAT3 act STAT1c 144
Cc1ccnc(NC(=O)Nc2ccc3c(c2)N(C)C(=O)CS3)c1	STAT1 activator 181 | STAT1 activ conf 192 | NFkB act 135 | STAT3 act STAT1c inactive
CC(=O)Nc1ccc(S(=O)(=O)NC2(C(F)(F)F)N=C(c3ccccc3)NC2=O)cc1 (stereo not drawn)	none
O=C(CNC(=O)c1ccncc1)N/N=C/c1ccccc1[N+](=O)[O-]	none
COc1ccc(C2NC(=S)NC(O)(C(F)(F)F)C2C(=O)c2cccs2)cc1 (stereo not drawn)	none
CCc1ccc(NC(=O)N2CCC(c3ccccc3)C2)cc1 (stereo not drawn)	NF-kB expr up 4.3, STAT1 activator 161, APP 5'UTR act 164 | STAT1 activ conf 182 | NFkB act inactive | STAT3 act STAT1c inactive
O=S(=O)(NC1=NCCC1)c1cccc(NS(=O)(=O)c2ccc(OC(F)(F)F)cc2)c1	none
CCc1ccc(NC(=O)c2ccccc2Br)cc1	NF-kB expr up 4.2, STAT1 activator 155 | STAT1 activ conf 177 | NFkB act 138 | STAT3 act STAT1c inactive
Cc1ccc2nc(-c3ccc(NC(=O)CCN4C(=O)c5ccccc5C4=O)cc3)sc2c1	NF-kB expr up 7.4, STAT1 activator 160 | STAT1 activ conf 153 | NFkB act inactive | STAT3 act STAT1c inactive
CCOc1ccc2nc(NC(=O)Nc3ccccc3)sc2c1	STAT1 activator 155, APP 5'UTR act 148 | STAT1 activ conf 224 | NFkB act 139 | STAT3 act STAT1c 115
Cc1ccc(C(=O)Nc2ccc(-c3csc(C)n3)cc2)cc1	STAT1 activator 164, APP 5'UTR act 186 | STAT1 activ conf 187 | NFkB act inactive | STAT3 act STAT1c inactive
O=[N+]([O-])c1ccccc1N/N=C/c1ccc2c(c1)OCO2	STAT1 activator 152, APP 5'UTR act 139 | STAT1 activ conf 226 | NFkB act inactive | STAT3 act STAT1c 117
Cc1ccc2nc(SCn3nnc4ccccc4c3=O)[nH]c2c1	NF-kB expr up 3.8, STAT1 activator 163, APP 5'UTR act 175 | STAT1 activ conf 180 | NFkB act inactive | STAT3 act STAT1c 129
CCOC(=O)c1sc(NC(=O)CCN2CCN(CC)CC2)c(C(=O)OCC)c1C	none
COc1ccccc1N1CCN(CC(=O)NCC2CCCO2)CC1 (stereo not drawn)	none
N#C/C(=C/c1ccc(-c2cc(C(=O)O)cc(C(=O)O)c2)o1)c1nc2ccccc2s1	none
Cc1ccc(Cc2cnc(NC(=O)c3cccs3)s2)cc1	NF-kB expr up 7.1, STAT1 activator 171, APP 5'UTR act 170 | STAT1 activ conf 219 | NFkB act 143 | STAT3 act STAT1c 133
CN(C)c1cc[n+](CC(=O)N2CCCc3ccccc32)cc1	none
Cc1cc(N/N=C/c2c(O)ccc3ccccc23)nc(-c2ccccc2O)n1	none
CCOC(=O)c1sc2ncn(/N=C/c3ccc(O)c(OC)c3)c(=O)c2c1C	none
COc1ccc(-c2noc(COc3ccc4c(c3)OCO4)n2)cc1	none
